Measurements published in ChEMBL document CHEMBL1140930 (J Med Chem, 2009).

Tests used:
Format in all cases: functional, cell-based
[1] = Cell cycle arrest in human KB/HeLa cells assessed as G1 phase accumulation at 31.6 nM after 24 hrs by FACS analysis
Summary of the method: (§1)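 Subconfluent KB/HeLa cells exposed to a range of compound concentrations for 24 h at 37 °C, then detached and fixed in 70% ethanol. DNA stained with propidium iodide after RNase digestion and measured by flow cytometry. Cell-cycle phase fractions taken from cell cycle analysis software. At least two replicates.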

[2] = Cell cycle arrest in human KB/HeLa cells assessed as S phase accumulation at 1 nM after 24 hrs by FACS analysis; summary of the method: as §1
[3] = tested on: RKO; test: Antiproliferative activity against human RKO cells containing ecdysone-inducible expression vector of p27kipl by XTT assay
Summary of the method: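 RKO cells carried an ecdysone-inducible p27Kip1 vector and were tested with and without induction. On day 1 they were plated with or without 3 µM ponasterone A, which gives G1 arrest, at 2 × 10⁴ cells/well induced or 6 × 10³ not induced, then held 24 h at 37 °C. Compound was then added for 48 h at 37 °C, followed by a standard XTT assay. IC50 came from nonlinear regression, n ≥ 2.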

[4] = Cell cycle arrest in human KB/HeLa cells assessed as S phase accumulation at 10 nM after 24 hrs by FACS analysis; summary of the method: as §1
[5] = Antiproliferative activity against human KB/HeLa cells by XTT assay
Summary of the method: (§2)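 XTT metabolic read-out. Cells seeded at 1 × 10³–8 × 10⁴ cells/well for logarithmic growth and exposed to graded concentrations for 48 h. At least two replicates. IC50 from nonlinear regression of dose-response curves. LT12/MDR: rat LT12 with ectopic human MDR-1. L1210/VCR: MDR-1 expressing, MRP-1 negative.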

[6] = tested on: SF-268; test: Antiproliferative activity against human SF268 cells by XTT assay; summary of the method: as §2
[7] = Cell cycle arrest in human KB/HeLa cells assessed as G2/M phase accumulation at 0.3 nM after 24 hrs by FACS analysis; summary of the method: as §1
[8] = Cell cycle arrest in human KB/HeLa cells assessed as G1 phase accumulation at 3.16 nM after 24 hrs by FACS analysis; summary of the method: as §1
[9] = Cell cycle arrest in human KB/HeLa cells assessed as S phase accumulation at 3.16 nM after 24 hrs by FACS analysis; summary of the method: as §1
[10] = Cell cycle arrest in human KB/HeLa cells assessed as S phase accumulation at 316 nM after 24 hrs by FACS analysis; summary of the method: as §1
[11] = Cell cycle arrest in human KB/HeLa cells assessed as G1 phase accumulation at 1 nM after 24 hrs by FACS analysis; summary of the method: as §1
[12] = Cell cycle arrest in human KB/HeLa cells assessed as G2/M phase accumulation at 31.6 nM after 24 hrs by FACS analysis; summary of the method: as §1
[13] = Cell cycle arrest in human KB/HeLa cells assessed as G1 phase accumulation at 10 nM after 24 hrs by FACS analysis; summary of the method: as §1
[14] = Cell cycle arrest in human KB/HeLa cells assessed as G2/M phase accumulation at 10 nM after 24 hrs by FACS analysis; summary of the method: as §1
[15] = Cell cycle arrest in human KB/HeLa cells assessed as G1 phase accumulation at 100 nM after 24 hrs by FACS analysis; summary of the method: as §1
[16] = Cell cycle arrest in human KB/HeLa cells assessed as S phase accumulation at 31.6 nM after 24 hrs by FACS analysis; summary of the method: as §1
[17] = Cell cycle arrest in human KB/HeLa cells assessed as G2/M phase accumulation after 24 hrs by FACS analysis; summary of the method: as §1
[18] = Cell cycle arrest in human KB/HeLa cells assessed as G1 phase accumulation at 316 nM after 24 hrs by FACS analysis; summary of the method: as §1
[19] = Cell cycle arrest in human KB/HeLa cells assessed as S phase accumulation at 100 nM after 24 hrs by FACS analysis; summary of the method: as §1
[20] = Cell cycle arrest in human KB/HeLa cells assessed as G2/M phase accumulation at 100 nM after 24 hrs by FACS analysis; summary of the method: as §1
[21] = Cell cycle arrest in human KB/HeLa cells assessed as G2/M phase accumulation at 1 nM after 24 hrs by FACS analysis; summary of the method: as §1
[22] = tested on: NCI-H460; test: Antiproliferative activity against human NCI-H460 cells by XTT assay; summary of the method: as §2
[23] = tested on: RKO; test: Antiproliferative activity against human RKO cells by XTT assay
Summary of the method: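 RKO colon cells with ecdysone-inducible p27Kip1. Day 1: plated with or without 3 µM ponasterone A for 24 h, giving G1 arrest when induced (2 × 10⁴ cells/well induced; 6 × 10³ not induced). Day 2: compound added (DMSO control) for 48 h at 37 °C, then standard XTT. At least duplicate. IC50 by nonlinear regression.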

[24] = Cell cycle arrest in human KB/HeLa cells assessed as G1 phase accumulation at 0.3 nM after 24 hrs by FACS analysis; summary of the method: as §1
[25] = tested on: SK-OV-3; test: Antiproliferative activity against human SKOV3 cells by XTT assay
Summary of the method: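 XTT metabolic-activity read-out of proliferation. Cells were seeded at 1 × 10³-8 × 10⁴ cells/well for logarithmic growth and exposed to a range of compound concentrations for 48 h. IC50 came from nonlinear regression of dose-response curves, with at least two replicates. The P388/Adr subline was doxorubicin-selected with elevated MDR-1.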

[26] = Cell cycle arrest in human KB/HeLa cells assessed as G2/M phase accumulation at 316 nM after 24 hrs by FACS analysis; summary of the method: as §1
[27] = Cell cycle arrest in human KB/HeLa cells assessed as S phase accumulation at 0.3 nM after 24 hrs by FACS analysis; summary of the method: as §1
[28] = Cell cycle arrest in human KB/HeLa cells assessed as G2/M phase accumulation at 3.16 nM after 24 hrs by FACS analysis; summary of the method: as §1
[29] = Cell cycle arrest in human KB/HeLa cells assessed as G2/M phase accumulation at 0.1 nM after 24 hrs by FACS analysis; summary of the method: as §1
[30] = Cell cycle arrest in human KB/HeLa cells assessed as S phase accumulation at 0.1 nM after 24 hrs by FACS analysis; summary of the method: as §1
[31] = Cell cycle arrest in human KB/HeLa cells assessed as G1 phase accumulation at 0.1 nM after 24 hrs by FACS analysis; summary of the method: as §1

Question: What does the source list for `COc1cc2c(c(OC)c1OC)-c1ccc(OC)c(=O)cc1[C@@H](NC(C)=O)CC2` [COLCHICINE]?
Answer: Activity [1]: 0.5%; Activity [2]: 25.4%; IC50 [3]: > 3 µM; Activity [4]: 35.7%; IC50 [5]: 0.01 µM; IC50 [6]: 0.01 µM; Activity [7]: 10.1%; Activity [8]: 64.3%; Activity [9]: 25.1%; Activity [10]: 5.2%; Activity [11]: 64.7%; Activity [12]: 87.6%; Activity [13]: 32.2%; Activity [14]: 32.1%; Activity [15]: 0.3%; Activity [16]: 11.9%; EC50 [17]: 0.014 µM; Activity [18]: 0.3%; Activity [19]: 5.1%; Activity [20]: 94.7%; Activity [21]: 10%; IC50 [22]: 0.01 µM; IC50 [23]: 0.01 µM; Activity [24]: 63.3%; IC50 [25]: 0.01 µM; Activity [26]: 94.5%; Activity [27]: 26.6%

Question: Which Activity [1] does the source give for `CC[C@]1(O)C[C@H]2CN(CCc3c([nH]c4ccccc34)[C@@](C(=O)OC)(c3cc4c(cc3OC)N(C=O)[C@H]3[C@@](O)(C(=O)OC)[C@H](OC(C)=O)[C@]5(CC)C=CCN6CC[C@]43[C@@H]65)C2)C1` [VINCRISTINE] here?
Answer: 92.6%

Question: And the Activity [2]?
Answer: 28.3%

Question: And the Activity [28]?
Answer: 65.8%

Question: And the Activity [4]?
Answer: 6.5%

Question: What about the Activity [7] of the same compound?
Answer: 11.7%

Question: What about the Activity [8] of the same compound?
Answer: 6.5%

Question: What about the Activity [9] of the same compound?
Answer: 26%

Question: What about the Activity [29] of the same compound?
Answer: 11.1%

Question: And the Activity [10]?
Answer: 0.2%

Question: And the Activity [11]?
Answer: 53.7%

Question: And the Activity [12]?
Answer: 7.2%

Question: And the Activity [30]?
Answer: 27.7%

Question: What about the Activity [13] of the same compound?
Answer: 86.7%

Question: And the Activity [31]?
Answer: 61.2%

Question: What about the Activity [14] of the same compound?
Answer: 13.1%

Question: And the Activity [15]?
Answer: 95.1%

Question: What about the Activity [16] of the same compound?
Answer: 0.5%

Question: And the EC50 [17]?
Answer: 0.0024 µM

Question: And the Activity [18]?
Answer: 93.8%

Question: What about the Activity [19] of the same compound?
Answer: 1%

Question: What about the Activity [20] of the same compound?
Answer: 4.8%

Question: What about the Activity [21] of the same compound?
Answer: 17.2%

Question: What about the Activity [24] of the same compound?
Answer: 64.5%

Question: What about the Activity [26] of the same compound?
Answer: 5.9%

Question: What about the Activity [27] of the same compound?
Answer: 24%
